Bioassay records deposited in PubChem by several laboratories.
ABHD5 PLIN5 PPI: ABHD5-PLIN5 protein interaction inhibition; Split G. princeps luciferase complementation, luminescence, 4 h; inhibition, % at 4 µM; 360,000 tested, 0.78% active;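 active = inhibition above the mean inhibition across every tested compound plus 3 SD, cut at about 22% in these data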;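 note: 0% = DMSO only wells and the 100% control is not disclosed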
Target sequence (Q00G26 whole entry, looked up): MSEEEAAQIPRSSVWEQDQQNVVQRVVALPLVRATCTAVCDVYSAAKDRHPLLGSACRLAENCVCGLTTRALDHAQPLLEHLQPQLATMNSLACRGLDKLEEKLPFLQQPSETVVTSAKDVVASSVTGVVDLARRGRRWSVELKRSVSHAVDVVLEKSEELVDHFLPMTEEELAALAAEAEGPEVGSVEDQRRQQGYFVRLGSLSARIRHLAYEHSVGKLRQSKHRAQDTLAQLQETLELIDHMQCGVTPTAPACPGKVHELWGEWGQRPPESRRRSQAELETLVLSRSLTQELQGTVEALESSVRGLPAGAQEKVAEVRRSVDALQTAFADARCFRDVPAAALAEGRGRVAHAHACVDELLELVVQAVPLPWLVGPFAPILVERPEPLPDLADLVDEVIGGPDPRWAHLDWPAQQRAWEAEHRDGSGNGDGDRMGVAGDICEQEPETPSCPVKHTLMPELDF
Target sequence (Q8WTS1 whole entry, looked up): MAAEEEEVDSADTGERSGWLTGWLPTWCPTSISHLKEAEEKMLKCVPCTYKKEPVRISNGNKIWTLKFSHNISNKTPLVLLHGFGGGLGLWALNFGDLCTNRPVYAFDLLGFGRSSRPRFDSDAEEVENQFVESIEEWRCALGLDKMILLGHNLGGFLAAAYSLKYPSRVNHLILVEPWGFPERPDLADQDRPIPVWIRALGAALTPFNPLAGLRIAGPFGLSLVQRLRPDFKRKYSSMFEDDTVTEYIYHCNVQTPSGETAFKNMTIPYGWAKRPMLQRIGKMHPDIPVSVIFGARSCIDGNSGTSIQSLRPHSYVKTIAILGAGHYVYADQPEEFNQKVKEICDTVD
NS3 helicase inh: blocks Hepatitis C virus NS3 helicase unwinding; NS3 helicase DNA unwinding, Cy5 molecular beacon fluorescence; inhibition, % at 10.9 µM; 290,000 tested, 0.56% active;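 active = inhibition above the mean of all tested compounds plus 3 SD, set per campaign, cut at about 35% in these data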;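 note: 0% = DMSO wells and 100% = thioflavine S control wells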
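System: NS3 helicase fragment of HCV / Schedule: 1 h at 25 °C / Control set: DMSO alone as 0% and 110 µM thioflavine S as 100% / Reagent: Cy5/quencher beacon DNA duplex and ATP to start / Technique: Cy5 fluorescence / Replication: singlicate / Evaluation: % inhibition of end-to-start signal ratio versus controls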
HCV core dimer: HCV core protein dimerization inhibition. inhibition, % at 5 µM. 300,000 tested, 0.33% active. TR-FRET GST/Flag-core106 dimerization, 1536-well;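 active = inhibition above the mean of all tested compounds plus 3 SD, set per screening campaign, cut at about 45% in these data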
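System – GST-tagged and Flag-tagged HCV core protein residues 1-106 · Repeats – one well for each compound · Technique – TR-FRET 671 and 617 nm emission · Doses – one concentration, 5 µM, in 0.5% DMSO · Times – 4 h, 22.5 °C incubation · Also added – Eu donor and XL665 acceptor anti-tag antibodies · Measure – percent inhibition of core106 dimerization signal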
A3G deaminase: APOBEC3G (human) deaminase inhibition; recombinant A3G, ssDNA deamination FAM/TAMRA fluorescence; inhibition, % at 20 µM; 330,000 tested, 0.28% active; AID 493012;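 active = inhibition of at least 40% at 20 µM, with no more than 30% in the related APOBEC3A deaminase screen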;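 note: plate controls were DMSO wells with A3G for no effect and wells lacking A3G enzyme for full effect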
PRMT1 inh: inhibitors of human PRMT1. recombinant PRMT1, activity-based probe fluorescence polarization. inhibition, % at 2.79 µM. 370,000 tested, 1.3% active;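 active = inhibition above about 21% made by adding two undisclosed values, limit read from the data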
APOBEC3A inh: human APOBEC3A DNA deaminase inhibition; P31941; recombinant A3A, FAM/TAMRA ssDNA deamination fluorescence; inhibition, % at 20 µM; 330,000 tested, 0.41% active; AID 493011;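 active = at least 40% inhibition at 20 µM here, with at most 30% in a related deaminase screen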;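 note: plate controls were A3A with DMSO for no effect and wells lacking A3A enzyme for full effect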
PRMT1 inh conf: PRMT1 (human) inhibition, FP confirmation. recombinant His-PRMT1, activity-based probe fluorescence polarization. AID 687036. shares compounds with PRMT1 inh. inhibition, % at 2.79 µM. 3,300 tested, 42% active;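 active = mean inhibition across replicates above the hit cutoff derived for the earlier primary screen, cut at about 22% in these data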
An asterisk follows results filed as active. The list is not random: actives were taken first. Their share in the collection is about 2.9%.

Screening COc1cc(-c2cc(=O)c3ccc(O)cc3o2)cc(OC)c1OC returned ABHD5 PLIN5 PPI -3 and PRMT1 inh 14.
`O=C(O)CCc1ccc(-c2ccc(Br)cc2)n1Cc1ccco1` gave ABHD5 PLIN5 PPI 7, NS3 helicase inh 21, HCV core dimer 23, A3G deaminase -3, PRMT1 inh 8 and APOBEC3A inh 1.
Screening Cc1ccccc1-c1ccc(C(=O)NCc2ccccc2)o1 returned ABHD5 PLIN5 PPI -3, NS3 helicase inh -7, HCV core dimer 4, A3G deaminase -1, PRMT1 inh -3 and APOBEC3A inh -4.
`Cc1cc(C)n2c(NC3CCCCC3)c(CC(C)C)nc2n1` gave ABHD5 PLIN5 PPI 4 and PRMT1 inh 2.
`CCOCCCNC(=O)c1cc2c(s1)-c1ccccc1SC2` gave ABHD5 PLIN5 PPI 1, NS3 helicase inh 5, HCV core dimer 4, A3G deaminase -6, PRMT1 inh 40*, APOBEC3A inh -2 and PRMT1 inh conf 15.
Screening CCOC(=O)C1=C(C)Nc2ccccc2S1 returned ABHD5 PLIN5 PPI -3, NS3 helicase inh 0, HCV core dimer -16, A3G deaminase -2, PRMT1 inh 31*, APOBEC3A inh -2 and PRMT1 inh conf 17.
For CCc1nc(C)cn1S(=O)(=O)c1ccc([N+](=O)[O-])cc1 the results were ABHD5 PLIN5 PPI -4, NS3 helicase inh 9, HCV core dimer -4, A3G deaminase -8, PRMT1 inh -3 and APOBEC3A inh -5.
Screening Cc1ccccc1NC(=S)NC(=O)/C=C/c1ccco1 returned ABHD5 PLIN5 PPI 15, NS3 helicase inh 6, HCV core dimer 2, A3G deaminase -2, PRMT1 inh 6 and APOBEC3A inh 3.
`O=C(NCC(c1ccco1)N1CCCC1)c1cc(S(=O)(=O)N2CCOCC2)ccc1Cl` (centres undefined) gave ABHD5 PLIN5 PPI -11, A3G deaminase -5, PRMT1 inh -5 and APOBEC3A inh -3.
For O=C(NN1CCCCCC1)c1ccccc1F the results were ABHD5 PLIN5 PPI -1 and PRMT1 inh -2.
Screening CCOC(=O)C1=C(C)N=c2s/c(=C\c3ccc(OCC(=O)O)cc3)c(=O)n2C1c1ccc(Cl)cc1 (centres undefined) returned ABHD5 PLIN5 PPI -6, NS3 helicase inh 14, A3G deaminase -8, PRMT1 inh 30*, APOBEC3A inh 2 and PRMT1 inh conf 10.
`CCCNC(=O)C1(C)CCCN(Cc2ccc(C(=O)OCC)o2)C1` (centres undefined) gave ABHD5 PLIN5 PPI 1 and PRMT1 inh -2.
Screening N/C(Cc1nc2ccccc2s1)=N\O returned ABHD5 PLIN5 PPI -4, NS3 helicase inh 13, HCV core dimer 0, A3G deaminase -10, PRMT1 inh 0 and APOBEC3A inh -1.
O=C(CSc1ccc(-c2ccco2)nn1)NCc1ccc(Cl)cc1 was read as ABHD5 PLIN5 PPI 6, NS3 helicase inh 13, HCV core dimer 11, A3G deaminase -4, PRMT1 inh 44*, APOBEC3A inh 0 and PRMT1 inh conf 10.
Screening CCOC(=O)C1=Nc2cccc3c(O)ccc1c23 returned PRMT1 inh 75* and PRMT1 inh conf 80*.
Screening N#CC1(C#N)C(C(N)=O)C1c1ccccc1 (centres undefined) returned ABHD5 PLIN5 PPI -6, NS3 helicase inh 4, HCV core dimer -16, A3G deaminase 1, PRMT1 inh 3 and APOBEC3A inh 1.
`N#CCc1c(C#N)c(N)nc(N2CCCC(O)C2)c1C#N` (centres undefined) gave ABHD5 PLIN5 PPI 7, NS3 helicase inh 4, HCV core dimer 0, A3G deaminase -1, PRMT1 inh 31*, APOBEC3A inh 2 and PRMT1 inh conf 3.
